Measurements as given in ChEMBL document CHEMBL4400546, “A Cinchona Alkaloid Antibiotic That Appears To Target ATP Synthase in Streptococcus pneumoniae” (J Med Chem, 2019).
In brackets after ≈: the same amount, converted by molar mass.

Legend:
[1] = Elimination half life in ICR mouse at 25 mg/kg, po via bolus administration by LC-MS/MS analysis; format: ADME, organism-based; conditions: in vivo, read-out: beta t1/2 (converted)
Procedure, shortened: (§1)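 Single-dose PK in male ICR mice, bolus p.o. 25 mg/kg or i.v. 2.5 mg/kg. Plasma concentration followed over time, n = 3. Parameters derived by noncompartmental analysis of the concentration–time curves. Oral bioavailability calculated from AUC.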

[2] = Elimination half life in ICR mouse at 2.5 mg/kg, iv by LC-MS/MS analysis; format: ADME, organism-based; conditions: in vivo, read-out: beta t1/2 (converted); procedure, shortened: as §1
[3] = Tmax in ICR mouse at 25 mg/kg, po via bolus administration by LC-MS/MS analysis; format: ADME, organism-based; conditions: in vivo
Procedure, shortened: (§2)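 Male ICR mice, single oral bolus at 25 mg/kg. Serum concentration-time profiles (n = 3) analysed by noncompartmental analysis.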

[4] = AUCt in ICR mouse at 2.5 mg/kg, iv by LC-MS/MS analysis; format: ADME, organism-based; conditions: in vivo; procedure, shortened: as §1
[5] = Volume of distribution at steady state in ICR mouse at 2.5 mg/kg, iv by LC-MS/MS analysis; format: ADME, organism-based; conditions: in vivo, read-out: Vdss
Procedure, shortened: (§3)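 Male ICR mice, single i.v. bolus at 2.5 mg/kg. Serum concentration-time curves (n = 3) analysed noncompartmentally to give Tmax and steady-state volume of distribution.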

Streptococcus pneumoniae [6] = assay: Antibacterial activity against Streptococcus pneumoniae D39 after 20 hrs by CLSI-based microdilution method; format: functional; conditions: D39, 20 h
[7] = Oral bioavailability in ICR mouse at 25 mg/kg via bolus administration by LC-MS/MS analysis; format: ADME, organism-based; conditions: in vivo; procedure, shortened: as §2
[8] = Cytotoxicity against human HepG2 cells assessed as reduction in cell viability after 48 hrs by Alamar Blue assay; format: cell-based
[9] = AUCt in ICR mouse at 25 mg/kg, po via bolus administration by LC-MS/MS analysis; format: ADME, organism-based; conditions: in vivo; procedure, shortened: as §1
[10] = Cmax in ICR mouse at 2.5 mg/kg, iv by LC-MS/MS analysis; format: ADME, organism-based; design: dose 2.5 mg/kg, route intravenous; conditions: in vivo; procedure, shortened: as §1
[11] = Cmax in ICR mouse at 25 mg/kg, po via bolus administration by LC-MS/MS analysis; format: ADME, organism-based; design: dose 25 mg/kg, route oral; conditions: in vivo; procedure, shortened: as §1
[12] = Tmax in ICR mouse at 2.5 mg/kg, iv by LC-MS/MS analysis; format: ADME, organism-based; conditions: in vivo; procedure, shortened: as §3
[13] = Clearance in ICR mouse at 2.5 mg/kg, iv by LC-MS/MS analysis; format: ADME, organism-based; conditions: in vivo; procedure, shortened: as §1
[14] = Drug level in ICR mouse liver microsomes treated with 6-Cyclobutoxy-(R)-4-[((1S,2S,4S,5Z)-5-ethylidene-1-azabicyclo-[2.2.2]octan-2-yl)hydroxymethyl]quinoline at 10 uM preincubated with NADPH for 10 mins and measured after 90 mins by LC-MS/MS analysis; format: ADME, Microsome; conditions: 1.5 h
[15] = Drug level in ICR mouse liver microsomes treated with 6-Cyclobutoxy-(R)-4-[((1S,2S,4S,5E)-5-ethylidene-1-azabicyclo[2.2.2]octan-2-yl)hydroxymethyl]quinoline at 10 uM preincubated with NADPH for 10 mins and measured after 90 mins by LC-MS/MS analysis; format: ADME, Microsome; conditions: 1.5 h
[16] = Mitochondrial toxicity in human HepG2 cells assessed as reduction in cell viability after 24 hrs in presence of galactose by CellTiter-Glo assay; format: cell-based
Procedure, shortened: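 HepG2 cells are grown in DMEM supplemented with 10 mM galactose or 10 mM glucose and treated for 24 h. Viability is read by CellTiter-Glo luminescence. The CC90 is the concentration inhibiting 90% of cell viability, taken from dose–response curves. Oligomycin and tamoxifen serve as controls.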

Streptococcus pneumoniae [17] = assay: Bactericidal activity against Streptococcus pneumoniae D39 after 24 hrs; format: functional; conditions: D39, 24 h
Streptococcus pneumoniae [18] = assay: Antibacterial activity against amoxicillin/penicillin/erythromycin/ertapenem/moxifloxacin/cefotaxime-resistant Streptococcus pneumoniae TH2889 (6B) after 20 hrs by CLSI-based microdilution method; format: functional
[19] = Mitochondrial toxicity in human HepG2 cells assessed as reduction in cell viability after 24 hrs in presence of glucose by CellTiter-Glo assay; format: cell-based
Procedure, shortened: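 HepG2 cells grown in DMEM with 10 mM glucose, treated 24 h; viability read by CellTiter-Glo luminescence. Value is the concentration giving 90% loss of viability (CC90) from dose-response curves, top concentration 300 µM.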

Streptococcus pneumoniae [20] = assay: Antibacterial activity against amoxicillin/penicillin/chloramphenicol/erythromycin/meropenem/cefotaxime-resistant Streptococcus pneumoniae TH2582 (19A) after 20 hrs by CLSI-based microdilution method; format: functional
Streptococcus pneumoniae [21] = assay: Antibacterial activity against amoxicillin/penicillin/cefotaxime/erythromycin/tetracycline-resistant Streptococcus pneumoniae TH2784 (19F) after 20 hrs by CLSI-based microdilution method; format: functional
[22] = Drug metabolism in ICR mouse liver microsomes at 10 uM preincubated with NADPH for 10 mins and measured after 60 mins by LC-MS/MS analysis; format: ADME, Microsome; conditions: read-out: Drug metabolism
Streptococcus pneumoniae [23] = assay: Antibacterial activity against optochin-resistant Streptococcus pneumoniae R6 expressing atpE G142C mutant after 20 hrs by CLSI-based microdilution method; format: functional; conditions: R6, 20 h
Streptococcus pneumoniae [24] = assay: Antibacterial activity against optochin-resistant Streptococcus pneumoniae R6 expressing atpE G145A mutant after 20 hrs by CLSI-based microdilution method; format: functional; conditions: R6, 20 h
Streptococcus pneumoniae [25] = assay: Antibacterial activity against penicillin/erythromycin/meropenem/tetracycline-resistant Streptococcus pneumoniae TH2863 (19F) after 20 hrs by CLSI-based microdilution method; format: functional
Streptococcus pneumoniae [26] = assay: Antibacterial activity against Streptococcus pneumoniae R6 after 20 hrs by CLSI-based microdilution method; format: functional; conditions: R6, 20 h
Enterococcus faecalis = assay: Antibacterial activity against Enterococcus faecalis; format: functional
Streptococcus pneumoniae [27] = assay: Antibacterial activity against Streptococcus pneumoniae; format: functional
Procedure, shortened: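 MIC read per CLSI guidelines as the lowest concentration giving complete inhibition of visible growth. The main screen used strain D39. A further panel covered drug-sensitive, multidrug-resistant and optochin-resistant strains, including R6 carrying atpE point mutations G142C or G145A made by a PCR-based approach.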

Staphylococcus aureus = assay: Antibacterial activity against Staphylococcus aureus; format: functional
[28] = Cmax in human; format: ADME
[29] = Elimination half life in human
[30] = test system: Staphylococcus epidermidis; assay: Antibacterial activity against Staphylococcus epidermidis; format: functional
[31] = Protein binding in plasma (unknown origin); format: ADME, cell-free; conditions: read-out: PPB

SMILES	half-life [1] [min]	half-life [2] [min]	Tmax [3] [min]	AUC(0-t) [4] [ng·h/mL]	Vd [5] [L/kg]	MIC (Streptococcus pneumoniae [6]) [µM]	bioavailability [7] [%]	CC50 at 48 h [8] [µM]	AUC(0-t) [9] [ng·h/mL]	Cmax [10] [ng/mL]	Cmax [11] [ng/mL]	Tmax [12] [min]	clearance [13] [mL/min/kg]	Drug uptake [14]	Drug uptake [15]	other results
C/C=C1/C[N@]2CC[C@H]1C[C@H]2[C@H](O)c1ccnc2ccc(OC3CCC3)cc12	42	26.4	4.98	175	8.8	0.7 (≈ 0.255 µg/mL)	21	65	368	399	331	1.98	230			
C/C=C1\C[N@]2CC[C@H]1C[C@H]2C(=O)c1ccnc2ccc(O)cc12														Active	Active	
C/C=C1\CN2CC[C@H]1C[C@H]2[C@H](O)c1ccnc2ccc(O)cc12														Active	Active	
C/C=C1/CN2CC[C@H]1C[C@H]2[C@H](O)c1ccnc2ccc(O)cc12	54.6	67.2	4.98	190	20	52 (≈ 16.1 µg/mL)	23.3	> 100	442	511	619	1.98	207			CC90 at 24 h [16]: 300 µM; MBC (Streptococcus pneumoniae [17]): 16 µg/mL (≈ 51.5 µM); MIC (Streptococcus pneumoniae [18]): 128 µg/mL (≈ 412 µM); CC90 at 24 h [19]: > 300 µM; MIC (Streptococcus pneumoniae [20]): 64 µg/mL (≈ 206 µM); MIC (Streptococcus pneumoniae [21]): 4 µg/mL (≈ 12.9 µM); metabolised at 1 h, 10 µM [22]: 89%
OC/C=C1\C[N@]2CC[C@H]1C[C@H]2[C@H](O)c1ccnc2ccc(OC3CCC3)cc12														Active	Active	
CCOc1ccc2nccc([C@@H](O)[C@@H]3C[C@@H]4CCN3C[C@@H]4CC)c2c1 [ETHYLHYDROCUPREINE]	60	31.8	30	144	12.7	6 to 12 (≈ 2.04 to 4.09 µg/mL)	109	> 100	1570	375	639	1.98	274			CC90 at 24 h [16]: 300 µM; MBC (Streptococcus pneumoniae [17]): 4 µg/mL (≈ 11.7 µM); MIC (Streptococcus pneumoniae [18]): 2 µg/mL (≈ 5.87 µM); CC90 at 24 h [19]: 300 µM; MIC (Streptococcus pneumoniae [23]): 64 µg/mL (≈ 188 µM); MIC (Streptococcus pneumoniae [24]): 16 µg/mL (≈ 47 µM); MIC (Streptococcus pneumoniae [20]): 2 µg/mL (≈ 5.87 µM); MIC (Streptococcus pneumoniae [21]): 2 µg/mL (≈ 5.87 µM); metabolised at 1 h, 10 µM [22]: 87%; MIC (Streptococcus pneumoniae [25]): 4 to 8 µg/mL (≈ 11.7 to 23.5 µM); MIC (Streptococcus pneumoniae [26]): 2 µg/mL (≈ 5.87 µM)
O[C@@H](c1cc(C(F)(F)F)nc2c(C(F)(F)F)cccc12)[C@H]1CCCCN1 [(S,R)-MEFLOQUINE]																MIC (Enterococcus faecalis): 16 µg/mL (≈ 42.3 µM); MIC (Streptococcus pneumoniae [27]): 0.4 to 0.8 µg/mL (≈ 1.06 to 2.11 µM); MIC (Staphylococcus aureus): 16 µg/mL (≈ 42.3 µM); Cmax [28]: 50 ng/mL; half-life [29]: 20 days; MIC [30]: 16 µg/mL (≈ 42.3 µM); fraction unbound [31]: < 0.02
